We go through 26 compounds from ChEMBL document CHEMBL4152388, “Structure-Activity Relationships in Metal-Binding Pharmacophores for Influenza Endonuclease” (J Med Chem, 2018).

Experiment [1] has as its system Influenza A virus (A/California/04/2009(H1N1)). Put plainly: Inhibition of Influenza A (A/California/04/2009) (H1N1) clinical isolate N-terminal truncated PA endonuclease at 500 nM using 5'-FAM/3-TAMRA quencer labeled 17-mer ssDNA-oligo as substrate measured over 45 mins by FRET assay relative to control.
The target of experiment [2] is T1, Arginase-1 (Homo sapiens) (UniProt P05089).
T1 sequence (whole entry): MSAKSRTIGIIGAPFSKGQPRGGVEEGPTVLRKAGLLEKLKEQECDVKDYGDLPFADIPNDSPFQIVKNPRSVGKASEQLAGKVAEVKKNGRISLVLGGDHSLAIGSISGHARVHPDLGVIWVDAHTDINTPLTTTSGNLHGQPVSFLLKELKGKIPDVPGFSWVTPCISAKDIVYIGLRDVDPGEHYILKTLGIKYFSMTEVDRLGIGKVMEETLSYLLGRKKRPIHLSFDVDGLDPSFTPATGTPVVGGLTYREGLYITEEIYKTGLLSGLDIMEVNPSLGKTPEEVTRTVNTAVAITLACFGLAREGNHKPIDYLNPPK
Nature of the experiment: Inhibition of full length human arginase 1 expressed in Escherichia coli BL21(DE3) at 200 uM using unlabeled L-arginine/L-[guanidino-14C]arginine as substrate after 5 mins by liquid scintillation counting method relative to control. The method, boiled down:
(§1)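 Single-concentration cross-inhibition screen, final inhibitor 200 μM, percent inhibition relative to positive and negative controls; run per literature protocols (Arg1, MetAP1 Mn2+ isoform, NDM-1).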

Another experiment deals with Bacteria. Nature of the experiment: Inhibition of bacterial NDM1 at 200 uM using chromacef as substrate preincubated for 10 mins followed by substrate addition. The method, boiled down:
as §1

Experiment [3] addresses Human immunodeficiency virus type 1 integrase (Human immunodeficiency virus 1) (UniProt Q7ZJM1). Nature of the experiment: Inhibition of recombinant HIV1 integrase 3'-processing activity at 200 uM using 5'-end [32P]-labeled oligonucleotide substrate after 60 mins by densitometric analysis relative to control.
Experiment [4] has the same target. Put plainly: Inhibition of recombinant HIV1 integrase strand transfer activity at 200 uM using 5'-end [32P]-labeled oligonucleotide substrate after 60 mins by densitometric analysis relative to control.
The target of experiment [5] is Carbonic anhydrase 2 (Homo sapiens) (UniProt P00918). Put plainly: Inhibition of human carbonic anhydrase 2 at 200 uM using p-nitrophenyl acetate as substrate preincubated for 15 mins followed by substrate addition and measured every 1 min for 20 mins. The method, boiled down:
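Single-point screen at 200 μM, percent inhibition relative to positive and negative controls, following literature protocols.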

The target of experiment [6] is 72 kDa type IV collagenase (Homo sapiens) (UniProt P08253). Nature of the experiment: Inhibition of recombinant human MMP2 at 200 uM using Mca-Pro-Leu-Gly-Leu-Dpa-Ala-Arg-NH2.AcOH as substrate preincubated for 30 mins followed by substrate addition and measured every min for 20 mins by fluorescence assay.
The target in experiment [7] is Lactoylglutathione lyase (Homo sapiens) (UniProt Q04760). Nature of the experiment: Inhibition of human glyoxalase 1 at 200 uM relative to control.
Experiment [8] deals with T2, Protein deacetylase HDAC6 (Homo sapiens) (UniProt Q9UBN7).
T2 sequence (whole entry): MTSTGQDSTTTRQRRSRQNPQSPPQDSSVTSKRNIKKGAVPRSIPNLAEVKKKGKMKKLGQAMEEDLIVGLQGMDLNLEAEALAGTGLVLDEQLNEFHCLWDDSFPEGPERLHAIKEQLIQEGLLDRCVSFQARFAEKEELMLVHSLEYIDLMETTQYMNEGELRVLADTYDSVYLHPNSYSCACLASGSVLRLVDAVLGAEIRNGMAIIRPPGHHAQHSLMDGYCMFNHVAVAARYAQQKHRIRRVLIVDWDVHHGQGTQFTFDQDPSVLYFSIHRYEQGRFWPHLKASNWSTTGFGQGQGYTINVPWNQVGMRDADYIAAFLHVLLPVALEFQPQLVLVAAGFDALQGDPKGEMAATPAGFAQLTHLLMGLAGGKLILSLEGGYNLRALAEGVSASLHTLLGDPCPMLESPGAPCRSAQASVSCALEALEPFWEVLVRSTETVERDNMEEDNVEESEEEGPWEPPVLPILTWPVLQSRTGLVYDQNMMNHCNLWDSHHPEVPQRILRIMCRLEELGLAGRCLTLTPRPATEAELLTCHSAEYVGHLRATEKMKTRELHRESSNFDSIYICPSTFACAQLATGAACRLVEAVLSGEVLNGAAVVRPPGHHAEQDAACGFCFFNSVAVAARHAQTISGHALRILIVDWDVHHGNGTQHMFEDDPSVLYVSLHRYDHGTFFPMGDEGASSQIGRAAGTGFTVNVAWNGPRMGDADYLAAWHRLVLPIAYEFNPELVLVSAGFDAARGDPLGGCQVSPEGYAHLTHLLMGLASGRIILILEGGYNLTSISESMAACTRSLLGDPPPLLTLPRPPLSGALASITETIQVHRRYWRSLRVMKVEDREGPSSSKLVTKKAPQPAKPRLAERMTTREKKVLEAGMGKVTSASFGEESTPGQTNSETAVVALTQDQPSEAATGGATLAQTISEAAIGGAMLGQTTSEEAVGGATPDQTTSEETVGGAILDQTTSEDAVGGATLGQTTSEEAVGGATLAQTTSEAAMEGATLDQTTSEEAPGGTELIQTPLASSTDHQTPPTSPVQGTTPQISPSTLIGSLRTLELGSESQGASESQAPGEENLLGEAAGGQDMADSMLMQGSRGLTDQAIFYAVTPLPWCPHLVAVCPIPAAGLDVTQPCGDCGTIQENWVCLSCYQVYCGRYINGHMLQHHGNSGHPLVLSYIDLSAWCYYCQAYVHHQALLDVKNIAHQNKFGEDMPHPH
Nature of the experiment: Inhibition of N-terminal GST-tagged recombinant full length human HDAC6 expressed in baculovirus infected Sf9 insect cells at 200 uM using HDAC substrate 3 after 30 mins by fluorescence assay relative to control.

Experiment [9] concerns Influenza A virus (A/California/04/2009(H1N1)). Put plainly: Inhibition of Influenza A (A/California/04/2009) (H1N1) clinical isolate N-terminal truncated PA endonuclease at 500 nM using 5'-FAM/3-TAMRA quencer labeled 17-mer ssDNA-oligo as substrate measured over 45 mins in presence of up to 25 mM metal ions by FRET assay relative to control.
Experiment [10] in a line: Inhibition of Influenza A (A/California/04/2009) (H1N1) clinical isolate N-terminal truncated PA endonuclease using 5'-FAM/3-TAMRA quencer labeled 17-mer ssDNA-oligo as substrate measured over 45 mins by FRET assay. More on the design: species or system Influenza A virus (A/California/04/2009(H1N1)). An outline of the steps: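 Cleavage of a 5'-FAM/3'-TAMRA 17-mer ssDNA substrate (200 nM) by influenza PA endonuclease (4 nM) in 20 mM Tris, 150 mM NaCl, 2 mM MnCl2, 10 mM β-mercaptoethanol, 0.2% Triton-X100, pH 8.0.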

Activity calls are given as the source filed them. The rule behind the calls is not given here.

Chain of Human immunodeficiency virus type 1 integrase (Human immunodeficiency virus 1) (Q7ZJM1 as listed by the source): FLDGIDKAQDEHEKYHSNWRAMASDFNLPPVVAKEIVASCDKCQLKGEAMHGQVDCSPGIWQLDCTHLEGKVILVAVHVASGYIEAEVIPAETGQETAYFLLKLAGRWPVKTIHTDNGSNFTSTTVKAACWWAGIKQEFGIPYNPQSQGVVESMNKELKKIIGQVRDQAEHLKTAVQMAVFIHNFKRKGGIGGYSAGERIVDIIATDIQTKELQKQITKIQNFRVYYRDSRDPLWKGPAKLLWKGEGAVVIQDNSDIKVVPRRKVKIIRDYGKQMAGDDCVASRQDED
Chain of 72 kDa type IV collagenase (Homo sapiens) (P08253 110-660 limits assumed): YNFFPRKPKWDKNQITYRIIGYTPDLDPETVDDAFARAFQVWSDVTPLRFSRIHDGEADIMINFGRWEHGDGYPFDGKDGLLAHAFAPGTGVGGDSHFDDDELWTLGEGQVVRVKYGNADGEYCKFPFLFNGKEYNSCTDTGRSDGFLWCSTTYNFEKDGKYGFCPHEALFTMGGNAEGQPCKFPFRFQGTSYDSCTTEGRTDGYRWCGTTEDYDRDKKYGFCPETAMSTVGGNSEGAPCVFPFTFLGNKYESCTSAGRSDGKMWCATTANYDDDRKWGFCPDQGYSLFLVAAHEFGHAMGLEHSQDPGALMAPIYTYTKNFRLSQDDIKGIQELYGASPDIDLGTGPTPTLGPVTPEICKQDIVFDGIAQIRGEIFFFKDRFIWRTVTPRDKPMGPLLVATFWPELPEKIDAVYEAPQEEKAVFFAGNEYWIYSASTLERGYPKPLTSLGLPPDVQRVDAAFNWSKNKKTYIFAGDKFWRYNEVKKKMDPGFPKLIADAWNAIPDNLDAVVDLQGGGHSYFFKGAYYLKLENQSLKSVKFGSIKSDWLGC
Chain of Lactoylglutathione lyase (Homo sapiens) (Q04760 2-184 limits assumed): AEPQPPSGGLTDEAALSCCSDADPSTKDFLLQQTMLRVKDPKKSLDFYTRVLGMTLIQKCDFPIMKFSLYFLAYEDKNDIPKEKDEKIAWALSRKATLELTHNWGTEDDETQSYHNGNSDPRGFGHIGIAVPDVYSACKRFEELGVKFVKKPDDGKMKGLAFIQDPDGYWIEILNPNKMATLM

The term inhibition denotes how much of the control response was suppressed. `Cc1cc(=O)c(O)c(C(=O)O)n1O`: the inhibition in experiment [1] is 81%; in [2], 12%; in the experiment on Bacteria, 22%.

Consider `Cc1nc(C(=O)O)c(O)c(=O)[nH]1`, for which the inhibition in experiment [1] came out at 28%; in [2], 0%; in the experiment on Bacteria it was 3%.

As to `O=c1c(O)ccccc1O`, the inhibition in [1] is 95%; in experiment [2], 92%; in the experiment on Bacteria, 92%.

On to `O=C(O)c1ccc2cccc(O)c2[n+]1[O-]`, for which the inhibition in experiment [1] was 5%; in experiment [2], 16%; with Bacteria it was 87%.

Take `Cc1cc(O)c(=O)c(O)cc1C(=O)O`: the figures for the inhibition (in [1]; in [2]; in the experiment with Bacteria) were 98%, 32% and 61%, respectively.

For `O=c1cc[nH]c(-c2nnn[nH]2)c1O`, the inhibition in experiment [1] amounted to 96%; in experiment [2] it was 7%; in the experiment with Bacteria, 99%.

Regarding `O=C(O)c1cccc(=O)n1O`, the inhibition in [1] is 9%; in experiment [2], 2%; in the experiment with Bacteria, 25%.

Turning to `N/C(=N\O)c1[nH]ccc(=O)c1O`, the inhibition stood at 15% in [1], 83% in experiment [2] and 43% with Bacteria.

`O=C1c2c(O)cccc2Cc2cccc(O)c21`: the figures for the inhibition (in experiment [1]; in experiment [2]; in the experiment with Bacteria) were 18%, 41% and 6%, respectively.

For the compound `Cc1cc(=O)c(O)c(C(=O)O)o1`, the inhibition in experiment [1] is 96%; in experiment [2], 8%; with Bacteria, 12 to 13%; in [4], 37%; in experiment [6] it was 11%; in experiment [7], 11%. In addition, the inhibition result in experiment [3], in experiment [5] and in [8] was “inactive” throughout. For the same compound, in experiment [9], the inhibition result is “Active”.

Regarding `O=C(O)c1occc(=O)c1O`, the values for the inhibition (in experiment [1]; in experiment [2]; in the experiment on Bacteria) were 94%, 1% and 4%, respectively.

Consider `Cc1cc(=O)c(O)c(-c2ncco2)o1`, for which the inhibition in [1] was found to be 88%; in experiment [2], 0%; in the experiment on Bacteria, 8%.

With `O=C(O)c1ccc2cccnc2c1O`, the inhibition in experiment [1] turned out to be 67%; in [2], 22%; with Bacteria it was 10%.

For orientation: IC50 means the point on the concentration scale where inhibition reaches its midpoint. A word on the pIC50: it is the IC50 on a negative log10 scale, so that one unit is a factor of ten. Read a low pIC50 as a large IC50. As to `Oc1cccc(O)c1O` [PYROGALLOL], the IC50 in experiment [10] came out at 1700 nM. The same compound gave a pIC50 in experiment [10] of 5.8. Besides, the inhibition in [1] stood at 21%; in experiment [2], 49%; in the experiment on Bacteria, 63%.

Consider `Cc1cc(=O)c(O)c(C(=O)O)[nH]1`, for which the values for the inhibition (in experiment [1]; in experiment [2]; in the experiment with Bacteria) were 97%, 24% and 6%, respectively. Further, the inhibition result in [9] was “Active”.

As for `Cc1cc(=O)c(O)c(C(N)=O)o1`, the inhibition turned out to be 30% in experiment [1], 5% in experiment [2] and 8% with Bacteria.

In experiment [10], `O=C(O)c1cccc(C(=O)O)n1` [DIPICOLINIC ACID] came in with an IC50 greater than 500000 nM and a pIC50 of less than 3.3.

With `Cc1nc(-c2[nH]ccc(=O)c2O)no1`, the inhibition in [1] turned out to be 30%; in [2], 6%; in the experiment with Bacteria it was 3%.

On to `Cc1cc(=S)c(O)c(C(=O)O)o1`, for which the inhibition in [1] was 46%; in experiment [2] it was 9%; with Bacteria, 84%.

In the case of `Nc1cccc(C(=O)O)c1O`, the inhibition in experiment [1] stood at 0%; in [2] it was 11%; with Bacteria, 7%.

With `Cc1cc(=O)c(O)c(C(=O)O)n1C`, the inhibition in experiment [1] was found to be 21%; in [2], 2%; with Bacteria, 1%.

Turning to `CNC(=O)c1oc(C)cc(=O)c1O`, the figures for the inhibition (in experiment [1]; in experiment [2]; in the experiment on Bacteria) were 22%, 8% and 6%, respectively.

Take `Cc1cc(C(=O)O)c(O)c(=O)[nH]1`: the results for the inhibition (in [1]; in experiment [2]; in the experiment with Bacteria) were 44%, 8% and 9%, respectively.

With `CNC(=O)c1cc(C)[nH]c(=O)c1O`, the inhibition in experiment [1] is 7%; in experiment [2], 5%; in the experiment with Bacteria, 8%.

For `Cc1occ(O)c(=O)c1C(=O)O`, the figures for the inhibition (in [1]; in experiment [2]; in the experiment with Bacteria) were 21%, 5% and 15%, respectively.

As to `O=C(O)c1cccc(O)c1O`, the inhibition in experiment [1] worked out at 15%; in [2], 82%; in the experiment on Bacteria, 15%.
